# Assay outcomes: PubChem BioAssay, Sanford-Burnham Center for Chemical Genomics
# SENP6 block – inhibitors of human SENP6 protease; Q9GZR1; Recombinant SENP6 catalytic domain, aminoluciferin luminescence; inhibition, % at 10 µM; 1.8% of 330,000 active; AID 2599;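 active = inhibition above about 50% at the single tested dose, limit read from the data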;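 note: plate controls were DMSO wells with enzyme for no effect and DMSO wells lacking enzyme for full effect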
# SENP7 inh – inhibitors of human SENP7 protease; recombinant SENP7, Z-RLRGG-aminoluciferin luminescence, 40 min; AID 434973; 1.5% of 330,000 active; inhibition, % at 5 µM;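 active = inhibition above about 50% at the single test dose, limit read from the data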;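 note: plate controls were DMSO with enzyme for no effect and no enzyme buffer wells for full effect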
# Target sequence (Q9BQF6 706-1050 limits assumed): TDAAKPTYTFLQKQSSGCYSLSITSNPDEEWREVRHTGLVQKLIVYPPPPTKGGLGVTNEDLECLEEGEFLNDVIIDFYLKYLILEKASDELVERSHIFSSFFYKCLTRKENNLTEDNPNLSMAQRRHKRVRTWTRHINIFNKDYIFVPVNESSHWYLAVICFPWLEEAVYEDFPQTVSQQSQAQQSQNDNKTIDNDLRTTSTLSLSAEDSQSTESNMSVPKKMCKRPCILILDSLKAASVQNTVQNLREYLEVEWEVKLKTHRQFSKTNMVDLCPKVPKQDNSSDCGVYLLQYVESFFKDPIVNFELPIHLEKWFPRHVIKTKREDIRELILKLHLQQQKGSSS
# UBC13 inh – human UBC13 polyubiquitination inhibition | P61088 | UBC13 polyubiquitin chain formation, TR-FRET | inhibition, % at 20 µM | 0.47% of 330,000 active | AID 485273; in the data active = inhibition above about 45%, passing the limit was not always enough
# Target sequence (P61088 whole entry, looked up): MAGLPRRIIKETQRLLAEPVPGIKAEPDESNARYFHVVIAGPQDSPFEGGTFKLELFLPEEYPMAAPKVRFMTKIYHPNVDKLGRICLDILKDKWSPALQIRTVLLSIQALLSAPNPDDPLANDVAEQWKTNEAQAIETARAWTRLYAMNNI
# SENP8 block-1 – blocks human SENP8 cleavage of Nedd8 substrate; Q96LD8; inhibition, % at 20 µM; 0.64% of 360,000 active; recombinant SENP8, Nedd8 substrate fluorescence; in the data active = inhibition mostly above about 40%, no sharp cut-off; inactive = mostly below about 27%
# Apaf-1 inh – blocks human Apaf-1 apoptosome activity; O14727; reconstituted apoptosome caspase-3 activity, DEVD-Rh110 fluorescence; inhibition, % at 20 µM; 0.71% of 330,000 active; AID 489030; active = inhibition of at least 40% at 20 µM;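 note: plate controls were DMSO wells for no effect and DEVD-CHO caspase inhibitor wells for full effect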
#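 System: Apoptosome proteins | Medium: Hepes pH 7.5 with detergent and BSA | Also added: Cytochrome c trigger plus (Z-DEVD)2-Rh110 caspase-3 substrate | Incubation: 30 min compound preincubation, 50 min activation, room temperature | Detection: Rhodamine 110 fluorescence at Ex 480/Em 540 nm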
# SENP8 block-2 – SENP8 protease inhibition | 1.2% of 330,000 active | purified SENP8, Z-RLRGG-aminoluciferin cleavage, luminescence | AID 2540 | Q96LD8 | inhibition, % at 10 µM; in the data active = inhibition above about 50%
# SENP8 conf – confirmation of human SENP8 protease inhibitors; 40% of 6,200 active; shares compounds with SENP7 inh; Recombinant SENP8, Z-RLRGG-aminoluciferin luminescence, 60 min; AID 488912; inhibition, % at 12.5 µM;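 active = mean inhibition across replicates above about 50%, limit read from the data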
# SENP6 conf – human SENP6 inhibition, confirmed. inhibition, % at 12.5 µM. AID 488915. shares compounds with SENP7 inh. 58% of 6,200 active. recombinant SENP6, Z-RLRGG-aminoluciferin luminescence
# SENP7 confirm – human SENP7 inhibition, confirmed | shares compounds with SENP7 inh | recombinant SENP7, Z-RLRGG-aminoluciferin luminescence, 40 min | inhibition, % at 12.5 µM | 69% of 6,200 active | AID 488917
# Casp3 SENP sel – caspase-3 inhibition (SENP selectivity assay); 60% of 6,200 active; shares compounds with SENP7 inh; purified caspase-3, Z-DEVD-aminoluciferin luminescence, 60 min; AID 488918; inhibition, % at 12.5 µM;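 active = mean inhibition above about 50%, limit read from the data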;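 note: plate controls were enzyme with DMSO for no effect and wells without caspase-3 for full effect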
# Target sequence (P42574 28-227 limits assumed): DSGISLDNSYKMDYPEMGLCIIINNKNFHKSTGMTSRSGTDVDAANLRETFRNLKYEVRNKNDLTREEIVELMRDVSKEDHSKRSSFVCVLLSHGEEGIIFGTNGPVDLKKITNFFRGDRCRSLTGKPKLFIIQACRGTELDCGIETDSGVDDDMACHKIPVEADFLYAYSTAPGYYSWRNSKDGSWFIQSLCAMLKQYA
# SENP luc ctr – luminescence interference (SENP counter-screen) | AID 488919 | Pre-incubated SENP8/Z-RLRGG-aminoluciferin, luciferase luminescence interference | inhibition, % at 12.5 µM | shares compounds with SENP7 inh | 39% of 6,200 active;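 active = mean inhibition above about 50% when retested at one dose, limit read from the data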;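 note: plate controls were DMSO wells with completed reaction for no effect and substrate without enzyme for full effect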
# Starred values were filed as active, the others as inactive; i = inactive; x = no result shown. A selection: hits, their analogues and other compounds. The true share with any hit is near 3.1%.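 Rule for the calls, unless noted: active = mean inhibition above about 50% in the one-dose retest (limit read from the data); inactive = the rest.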
SMILES,SENP6 block,SENP7 inh,UBC13 inh,SENP8 block-1,Apaf-1 inh,SENP8 block-2,SENP8 conf,SENP6 conf,SENP7 confirm,Casp3 SENP sel,SENP luc ctr
O=C1NC[C@H](CCCCN2CCN(CC3CCCCC3)C(=O)C2=O)N(CC2CCCCC2)C1=O,x,x,x,3.5,x,x,x,x,x,x,x
Cc1ccsc1/C=C/c1ccc2cccc(O)c2n1,94.2*,90.7*,-6.3,-40.8,4.6,85.8*,94.6*,97.0*,100.8*,90.9*,84.3*
CCN(CC)Cc1cc(Nc2c3ccccc3nc3c4ccccc4n(C)c23)cc(CN(CC)CC)c1O,x,x,x,-107.2,x,x,x,x,x,x,x
CCOc1ccc(NC(=O)Nc2ccon2)cc1,55.4*,53.8*,5.1,-2.6,0.4,15.3,22.4,21.2,66.7*,74.5*,22.8
O=S(=O)(c1ccccc1)n1cc(-c2cccc3nccn23)c2ccccc21,x,x,x,-170.3,x,x,x,x,x,x,x
O=c1c2ccccc2cnn1CCOc1cccc(Br)c1,73.9*,58.5*,8.2,8.4,9.3,59.8*,55.0*,67.9*,86.3*,58.0*,6.4
C=C1C(=O)N(C)CCC1C(CC)C(=O)OC (stereo not drawn),x,x,x,4.2,x,x,x,x,x,x,x
O=C(Nc1ccc(C(=O)N2CCCC2)cc1)c1ccc2c(c1)OCO2,86.5*,90.9*,0.8,2.1,0.2,80.0*,83.0*,86.3*,99.0*,95.9*,89.0*
COc1ccc2cc3cc(C(=O)N4CCCCCC4)oc3nc2c1,76.6*,86.9*,1.3,-376.1,11.1,78.9*,18.9,81.9*,96.6*,69.2*,-1.4
CO/N=C/C(C(C)=O)C(=O)Nc1ccc(Cl)cc1Cl (stereo not drawn),56.4*,-3.6,5.4,8.6,2.3,10.3,11.6,15.4,46.5,26.3,15.7
O=C(NCCc1nc(-c2ccc(F)cc2)no1)c1ccc(F)cc1,5.4,-3.5,7.2,-5.6,-8.0,1.6,x,x,x,x,x
CCOC(=O)C1(C)CCCN1C(=O)c1ccc(OC)c(F)c1 (stereo not drawn),x,x,x,5.6,x,x,x,x,x,x,x
COc1ccc(NC(=O)c2csc3c2CCCC3)cc1,43.0,50.2*,-8.2,6.1,0.0,25.2,-3.6,24.2,75.0*,37.4,16.7
CCOc1ccc(C(=O)Nc2ccc(C(F)(F)F)n(C)c2=O)cc1,-14.1,5.5,12.6,-70.3,0.3,-2.2,x,x,x,x,x
Cc1ccc2nc(/C=C/c3cccc(F)c3)ccc2c1,50.2*,22.9,8.7,-300.5,7.8,30.5,8.2,8.3,55.9*,16.5,58.6*
Cc1ccc(N/C=C/C(=O)c2cccs2)cc1C,87.8*,83.1*,-3.7,-142.9,13.8,85.1*,90.7*,91.5*,99.5*,84.0*,85.1*
CCOC(=O)[C@]12CCCC=C1N(CCC1=CCCCC1)C(=O)[C@H](CC(=O)N1CCC(c3ccccc3)CC1)C2,x,x,x,12.8,x,x,x,x,x,x,x
O=C(Nc1ccc(F)c(Cl)c1)c1cc(C2CCCN(S(=O)(=O)c3cccc4cccnc34)C2)on1 (stereo not drawn),x,x,x,6.4,x,x,x,x,x,x,x
COc1cc(/C=C2\S/C(=N/S(=O)(=O)Cc3ccccc3)NC2=O)c([N+](=O)[O-])cc1OC,12.4,5.2,-1.1,10.0,9.2,1.4,x,x,x,x,x
Nc1[nH]n(-c2ccccc2)c(=O)c1N=Nc1ccc2c(c1)OCCO2,73.2*,92.9*,-193.6,36.4,16.5,84.4*,42.6,93.7*,99.2*,82.8*,35.6
Cc1ccc(C)c(N=Nc2nc3ccccc3n2C)c1,78.9*,86.6*,-57.1,20.7,11.2,64.6*,90.2*,83.8*,99.5*,63.4*,93.6*
CC1(C(=O)NS(=O)(=O)c2ccc(C#N)cc2)CCN1C(=O)Cc1cc(F)ccc1F (stereo not drawn),x,x,x,10.7,x,x,x,x,x,x,x
COc1ccc(Cn2ccnc2SCC(=O)Nc2ccc(F)cc2F)cc1,x,x,x,1.6,x,x,x,x,x,x,x
CC(=O)Nc1cccc(-c2csc(Nc3ccc(C)cn3)n2)c1,68.9*,58.2*,12.8,-12.5,14.8,36.3,66.1*,64.3*,87.3*,22.4,44.2
Cc1ccc(C(=O)OCC(=O)Nc2ccccc2Cl)c(O)c1,16.9,66.3*,21.3,4.9,5.4,-17.7,11.7,12.2,5.0,8.7,5.5
SMILES,SENP6 block,SENP7 inh,UBC13 inh,SENP8 block-1,Apaf-1 inh,SENP8 block-2,SENP8 conf,SENP6 conf,SENP7 confirm,Casp3 SENP sel,SENP luc ctr
CCCCC(=O)N(C)c1c(CC)nc2c(OCC(N)=O)cccn12,x,x,x,5.8,x,x,x,x,x,x,x
C/C(=N/NS(=O)(=O)c1ccc(Br)cc1)c1cccc(NC(=O)C2CC2)c1,x,x,x,12.0,x,x,x,x,x,x,x
CNc1ncnc2c1ncn2[C@H]1CN(Cc2ccc(F)cc2)C[C@@H](CO)O1,x,x,x,10.7,x,x,x,x,x,x,x
CCOC(=O)c1ccc(-c2ccc3c(c2)CCC3)nc1C,60.3*,70.4*,8.6,21.3,10.3,52.5*,57.2*,57.3*,80.4*,48.9,42.9
CNc1cc(-c2cc(OC)ccc2OC)ncn1,x,x,x,i,x,x,x,x,x,x,x
O=C(NCc1cccnc1)C1CCN(S(=O)(=O)c2cc([N+](=O)[O-])ccc2Cl)CC1,15.9,3.9,0.9,12.5,2.5,-7.3,x,x,x,x,x
COc1ccc(N=Cc2nc(-c3ccccc3)oc2OC(=O)c2ccccc2)cc1,54.1*,56.1*,-7.0,3.6,0.8,11.1,9.3,7.1,8.2,62.2*,4.8
Cc1ccsc1C(=O)OCC(=O)Nc1sccc1C(N)=O,37.8,66.8*,8.1,-1.3,11.0,47.7,56.1*,58.0*,78.9*,66.8*,24.4
CCOC(=O)C1(C)CCCCCN1C(=O)/C=C/c1ccccc1 (stereo not drawn),x,x,x,11.3,x,x,x,x,x,x,x
C/C(=N/NC(=O)c1cc(C2CC2)[nH]n1)c1cccs1,29.9,65.7*,-4.7,29.7,3.0,46.2,63.7*,61.5*,88.1*,89.3*,70.9*
Cc1cccc(C(=O)O/N=C/c2ccc(Br)cc2)c1,67.9*,61.5*,-1.6,6.5,14.9,60.7*,49.5,73.6*,87.9*,61.1*,34.2
COC(=O)c1ccc(COc2ccc(C)c(C)c2)o1,36.2,3.5,5.9,9.6,6.0,28.7,x,x,x,x,x
